Results taken from paper PMC4777260 (Pharmacology Research & Perspectives, 2016).

Experiments:
PT = assay: Ex vivo prothrombin time; assay type: in vivo, rat; settings: plasma collected post-AVS, small molecule study
In short: (§1)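 Rats received a steady-state IV bolus-plus-infusion. A terminal blood sample was taken after the shunt and bleeding procedures into sodium citrate (11 mmol/L final). It was centrifuged at 2500g, 4°C, 15 min. One platelet-poor plasma aliquot was used for clotting times and the other for plasma drug concentration.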

fXa [1] = settings: equal fXa occupancy human/rat
aPTT = assay: Ex vivo activated partial thromboplastin time; assay type: in vivo, rat; settings: plasma collected post-AVS, small molecule study
In short: as §1

rat fIXa = rat fIXa (Rattus norvegicus, UniProt P16296); assay: fIXa inhibition constant; assay type: biochemical
rat fIXa, sequence (P16296 228-462 limits assumed): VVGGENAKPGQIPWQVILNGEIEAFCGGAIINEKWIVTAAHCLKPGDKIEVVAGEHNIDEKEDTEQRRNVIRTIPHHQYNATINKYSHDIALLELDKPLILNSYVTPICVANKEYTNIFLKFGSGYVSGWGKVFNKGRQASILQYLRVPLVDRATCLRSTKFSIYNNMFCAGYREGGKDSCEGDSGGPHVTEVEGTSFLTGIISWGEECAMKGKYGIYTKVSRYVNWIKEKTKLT
rat fIXa, sequence (P16296 40-185 partner limits assumed): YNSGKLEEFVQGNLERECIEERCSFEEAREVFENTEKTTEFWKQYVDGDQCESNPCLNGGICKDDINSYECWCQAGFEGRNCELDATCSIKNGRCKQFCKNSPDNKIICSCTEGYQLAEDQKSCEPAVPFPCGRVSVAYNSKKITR

fXa [2] = assay: Calculated fXa enzyme occupancy; settings: rat AVS
[3] = tested on: rat arteriovenous shunt (AVS/thrombosis); assay: Rat arteriovenous shunt; assay type: in vivo
In short: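 Male Sprague Dawley rats (350–400 g) were anaesthetised with thiobutabarbital. Test compound or vehicle (35% w/v hydroxypropyl-β-cyclodextrin, 10 mmol/L phosphate buffer) was given as an IV bolus plus constant infusion: five doses, n ≥ 10/group, blinded. At 15 min, a carotid–jugular shunt with silk thread ran 15 min. CW = thread weight gain. A vehicle-proportional Imax model was fitted to CW versus plasma concentration.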

Rat pharmacokinetics = settings: in vivo
[4] = Fraction unbound in plasma by equilibrium dialysis, human; assay type: in vitro ADME
In short: (§2)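 Plasma fraction unbound was determined by equilibrium dialysis in triplicate. Its standard error fed simulations of clinically relevant concentration ranges.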

[5] = Fraction unbound in plasma by equilibrium dialysis, rat; assay type: in vitro ADME
In short: as §2

[6] = tested on: fIIa formation (thrombin generation); assay: Ex vivo thrombin generation assay; assay type: in vivo, rat; settings: TF 1, 5, 20 pmol/L trigger
fXa [7] = assay: Calculated fXa enzyme occupancy; parameters: species or system human; settings: C min 107 ng/mL, 5 mg BID SPAF dose
Human fIXa = Human fIXa (Homo sapiens, UniProt P00740); assay: fIXa inhibition constant; assay type: biochemical
Human fIXa, sequence (P00740 227-461 limits assumed): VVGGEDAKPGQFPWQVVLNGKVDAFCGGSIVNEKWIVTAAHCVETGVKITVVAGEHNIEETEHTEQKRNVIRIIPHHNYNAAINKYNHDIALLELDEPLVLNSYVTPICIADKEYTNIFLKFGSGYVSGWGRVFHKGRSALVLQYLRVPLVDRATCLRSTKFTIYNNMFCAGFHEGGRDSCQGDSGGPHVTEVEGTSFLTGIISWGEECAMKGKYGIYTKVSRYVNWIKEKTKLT
Human fIXa, sequence (P00740 47-191 partner limits assumed): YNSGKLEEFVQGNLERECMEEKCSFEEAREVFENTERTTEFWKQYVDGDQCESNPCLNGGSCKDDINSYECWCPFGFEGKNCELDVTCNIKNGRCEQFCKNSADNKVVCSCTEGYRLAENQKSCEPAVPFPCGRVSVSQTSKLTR

[8] = tested on: rat cuticle bleeding time (CBT); assay: Rat cuticle bleeding time; assay type: in vivo
In short: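 Same anaesthetised, IV bolus-plus-infusion rats as the shunt study. Five minutes after shunt placement, two hind-paw toe cuticles were cut at the quick. The paw was immersed in 37° lactated Ringer's, and time to bleeding cessation was recorded (10 min maximum). A linear model of CBT versus plasma concentration treated 600 s values as right-censored. Median and 5th/95th percentiles were simulated from parameter standard errors.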

predicted rat equivalent of C avg (fXa [1]): 24 µM
Ki (rat fIXa): > 30 µM
clearance (Rat pharmacokinetics): 12 mL/min/kg
half-life (Rat pharmacokinetics): 51.6 min
fraction unbound [4]: 0.093 ± 0.013
fraction unbound [5]: 0.019
calculated EO achieved at median C min (fXa [7]): 99.2%
Ki (Human fIXa): > 30 µM
animals that reached the limit of the CBT assay (600 sec) ([8]; higher doses): 17
Slope (slope of the drug effect on bleeding time) ([8]; linear PK/PD model of CBT vs rat plasma concentration): 29.6
effect on CBT vs vehicle (in words) ([8]; two effective doses A4, A5): significant prolongation of the CBT
SMILES: COc1ccc(-n2nc(C(N)=O)c3c2C(=O)N(c2ccc(N4CCCCC4=O)cc2)CC3)cc1 [Apixaban]
effect on PT (in words) (PT): concentration‐dependent increase
effect on aPTT (in words) (aPTT): concentration‐dependent increase
fXa EO required to ensure CW <50 mg in all animals (fXa [2]): > 99%
target CW corresponding to the apixaban clinical C min ([3]; PK/PD model simulation at rat equivalent of clinical C min): 16 (12–24) mg
CW reduction vs vehicle (in words) ([3]; two highest doses A4 (3/3.75 mg/kg), A5 (8/10.2 mg/kg)): significant CW reduction
I max (maximal inhibition of CW) ([3]; vehicle-proportional Imax PK/PD model of CW vs rat plasma concentration): 0.946
activity in TGA (in words) [6]: activity was constant across the TF concentration tested
